Data set [1] in a line: Inhibition of mitochondrial complex 1 in bovine heart mitochondria assessed as effect on rate of NADH oxidation. Also noted: species or system Bos taurus. The procedure, abridged:
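Bovine heart submitochondrial particles (45 µg/mL final) in 50 mM K₂HPO₄ pH 7.4 with 0.4 µM antimycin A and 2 mM KCN. Inhibitor at varying concentrations preincubated 4 min, then 100 µM decyl ubiquinone and 50 µM NADH added. NADH oxidation followed at 340 nm, 37 °C, 120 s; IC50 is concentration giving 50% inhibition.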

Data set [2] can be described thus: Ratio of drug uptake in heart to liver of Sprague-Dawley rat at 15 uCi, iv after30 mins. In kind it is ADME, organism-based. The settings on record: in vivo, 0.5 h. The method in brief:
(§1)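 Same rat protocol: pentobarbital-anesthetized male SD rats (300–400 g), about 15 µCi iv in 10% ethanol saline via femoral vein, three animals per point, gamma counting of weighed tissues with decay correction. Ratios formed from heart %ID/g over blood, lung, liver or femur %ID/g at 30 min post injection.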

Data set [3] relates to Blood. The data set can be described thus: Biodistribution in Sprague-Dawley rat blood at 15 uCi, iv after 120 mins. It is filed as ADME, organism-based. The settings on record: in vivo, 2 h. The method in brief:
(§2)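 Male Sprague–Dawley rats (300–400 g) anesthetized with sodium pentobarbital 50 mg/kg ip; left femoral vein cannulated; about 15 µCi radiotracer in 0.3 mL 10% ethanol saline given iv. Killed in CO₂ at 30 or 120 min (n = 3 per time point); tissues weighed and gamma-counted. Counts decay-corrected, net dose from syringe and catheter residues subtracted; expressed as %ID/g ± SD.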

Data set [4] deals with Femur. The data set can be described thus: Biodistribution in Sprague-Dawley rat femur at 15 uCi, iv after 120 mins. In kind it is ADME, organism-based. The settings on record: in vivo, 2 h. The method in brief: as §2
Data set [5] deals with Lung. The experiment in a line: Biodistribution in Sprague-Dawley rat lung at 15 uCi, iv after 120 mins. In kind it is ADME, organism-based. The settings on record: in vivo, 2 h. The procedure, abridged: as §2
Data set [6] concerns Liver. The experiment in a line: Biodistribution in Sprague-Dawley rat liver at 15 uCi, iv after 30 mins. In kind it is ADME, organism-based. The settings on record: in vivo, 0.5 h. The method in brief:
as §2

Data set [7] in a line: Ratio of drug uptake in heart to femur of Sprague-Dawley rat at 15 uCi, iv after30 mins. The settings on record: in vivo, 0.5 h. In kind it is ADME, organism-based. The procedure, abridged:
as §1

Data set [8] relates to Lung. The data set can be described thus: Biodistribution in Sprague-Dawley rat lung at 15 uCi, iv after 30 mins. The settings on record: in vivo, 0.5 h. It is filed as ADME, organism-based. The procedure, abridged: as §2
Data set [9] is described as follows: Ratio of drug uptake in heart to blood of Sprague-Dawley rat at 15 uCi, iv after 30 mins. It is filed as ADME, organism-based. The settings on record: heart and blood (heart-to-blood ratio), read-out: Activity. The method in brief: as §1
The test system of data set [10] is Heart. The experiment in a line: Biodistribution in Sprague-Dawley rat heart at 15 uCi, iv after 30 mins. In kind it is ADME, organism-based. The settings on record: in vivo, 0.5 h. The method in brief: as §2
A short description of data set [11]: Ratio of drug uptake in heart to lung of Sprague-Dawley rat at 15 uCi, iv after30 mins. It is filed as ADME, organism-based. The settings on record: in vivo, 0.5 h. The procedure, abridged:
as §1

Data set [12] has as its system Liver. The experiment in a line: Biodistribution in Sprague-Dawley rat liver at 15 uCi, iv after 120 mins. It is filed as ADME, organism-based. The settings on record: in vivo, 2 h. The procedure, abridged: as §2
In data set [13] the test system is Heart. The data set can be described thus: Biodistribution in Sprague-Dawley rat heart at 15 uCi, iv after 120 mins. It is filed as ADME, organism-based. The settings on record: in vivo, 2 h. The method in brief: as §2
Data set [14] relates to Femur. The data set can be described thus: Biodistribution in Sprague-Dawley rat femur at 15 uCi, iv after 30 mins. In kind it is ADME, organism-based. The settings on record: in vivo, 0.5 h. The method in brief: as §2
The test system of data set [15] is Blood. The data set can be described thus: Biodistribution in Sprague-Dawley rat blood at 15 uCi, iv after 30 mins. The settings on record: in vivo, 0.5 h. In kind it is ADME, organism-based. The procedure, abridged:
as §2

pIC50: −log10 of the molar value.

In general, pIC50 refers to the IC50 on a negative log10 scale, so that one unit is a factor of ten.

For the compound `Cc1c(SCc2ccc(CCCC[18F])cc2)oc2ccccc2c1=O`, the pIC50 in data set [1] was 8.05.
Same read-out and setting: the result for `Cc1c(SCc2ccc(C(C)(C)C)cc2)oc2ccccc2c1=O` reads 7.28; that for `CC(C)(C)c1ccc(CSc2cnn(C(C)(C)C)c(=O)c2F)cc1`, 6.55.
The same measure, in the same setting: next, `[18F]CCCCc1ccc(CCOc2ncnc3ccccc23)cc1`: 7.96.
Regarding `CC(C)(C)c1ccc(CNc2cnn(C(C)(C)C)c(=O)c2Cl)cc1`, in data set [1], the pIC50 is 5.40.
Regarding `CC(C)(C)n1ncc(OCc2ccc3ccccc3c2)c(Cl)c1=O`, the pIC50 in data set [1] is 7.22.
On to `CC(C)(C)n1ncc(OCc2ccc(CCCCF)cc2)c(Cl)c1=O`, for which the results for the Activity in data set [2], in [7] and in [11] were 1.45, 6.84 and 14.93, respectively. Besides, the Drug uptake in the data set on Blood [3] came out at 0.04 % ID/g; in the data set on Femur [4], 1.16 % ID/g; with Lung [5], 0.18 % ID/g; in the data set with Liver [6], 2.03 % ID/g; in the data set with Lung [8] it was 0.01 % ID/g; in the data set with Heart [10], 2.94 % ID/g. Besides, the Drug uptake in the data set with Liver [12] worked out at 0.62 % ID/g; in the data set with Heart [13] it was 2.99 % ID/g; in the data set with Femur [14], 0.43 % ID/g; in the data set with Blood [15] it was 0.11 % ID/g. Moreover, the pIC50 in data set [1] is 7.82. In addition, the Kp at 0.5 h in data set [9] turned out to be 60.7.
As to `CC(F)CCc1ccc(COc2cnn(C(C)(C)C)c(=O)c2Cl)cc1` (stereo not drawn), the figures for the Activity in data set [2], in data set [7] and in [11] were 1.78, 1.98 and 12.49, respectively. The Drug uptake in the data set with Femur [4] was determined as 2.38 % ID/g; with Lung [5] it was 0.14 % ID/g; with Liver [6], 1.27 % ID/g; in the data set with Lung [8], 0.18 % ID/g; in the data set with Heart [10] it was 2.25 % ID/g; with Liver [12], 0.63 % ID/g. Also, the Drug uptake in the data set on Heart [13] is 2.14 % ID/g; in the data set on Femur [14], 1.14 % ID/g; with Blood [15], 0.11 % ID/g. Also, the pIC50 in data set [1] is 8.00. Moreover, the Kp at 0.5 h in data set [9] is 20.8.
Turning to `CC(F)COc1ccc(COc2cnn(C(C)(C)C)c(=O)c2Cl)cc1` (stereo not drawn), the Activity in [2] was determined as 2.62; in [7], 0.4; in [11], 11.41. Further, the Drug uptake came to 0.04 % ID/g with Blood [3]; 3.91 % ID/g in the data set on Femur [4]; 0.06 % ID/g in the data set on Lung [5]; 0.44 % ID/g in the data set with Liver [6]; 0.1 % ID/g in the data set on Lung [8]; 1.15 % ID/g in the data set with Heart [10]. For the same compound, the Drug uptake in the data set on Liver [12] came out at 0.4 % ID/g; with Heart [13] it was 1.14 % ID/g; in the data set with Femur [14], 2.91 % ID/g; with Blood [15], 0.09 % ID/g. In addition, the pIC50 in data set [1] was 8.10. The Kp at 0.5 h in [9] is 13.2.
As to `CCCCCCCCCCSC1N=CN(C(C)(C)C)C(=O)C1Cl` (stereo not drawn), in [1], the pIC50 is less than 5.40.
For `[2H]C([2H])(Oc1cnn(C(C)(C)C)c(=O)c1Cl)c1ccc(COC([2H])([2H])C([2H])([2H])F)cc1`, the values for the Activity in [2], in [7] and in [11] were 1.7, 4.6 and 7.33, respectively. Also, the Drug uptake was 0.1 % ID/g with Blood [3]; 0.78 % ID/g with Femur [4]; 0.13 % ID/g in the data set with Lung [5]; 0.64 % ID/g in the data set with Liver [6]; 0.15 % ID/g in the data set with Lung [8]; 1.09 % ID/g with Heart [10]. Besides, the Drug uptake is 0.44 % ID/g in the data set with Liver [12], 1.6 % ID/g with Heart [13], 0.23 % ID/g in the data set on Femur [14] and 0.08 % ID/g in the data set on Blood [15]. Besides, in [1], the pIC50 was 7.55. Further, the Kp at 0.5 h in data set [9] is 12.7.
Take `Cc1c(SCc2ccc(C(C)(C)C)cc2)cnn(C(C)(C)C)c1=O`: in data set [1], the pIC50 is 7.68.
As for `CC(C)(C)c1ccc(CCOc2cnn(C(C)(C)C)c(=O)c2Cl)cc1`, in [1], the pIC50 was 6.15.
Still for that read-out and setting: the result for `CCCCc1ccc(COc2cnn(C(C)(C)C)c(=O)c2Cl)cc1` reads 7.77.
The same measure, in the same setting: next, `CCCCOc1ccc(COc2cnn(C(C)(C)C)c(=O)c2Cl)cc1`: 7.57; `CC(C)(C)c1ccc(COc2cnn(C(C)(C)C)c(=O)c2Cl)cc1`: 7.19.
Turning to `CC(C)(C)n1ncc(OCc2ccc(OCCCF)cc2)c(Cl)c1=O`, the figures for the Activity in [2], in data set [7] and in [11] were 0.77, 2 and 5.4, respectively. Besides, the Drug uptake with Blood [3] was 0.07 % ID/g; with Femur [4] it was 0.76 % ID/g; with Lung [5] it was 0.08 % ID/g; in the data set on Liver [6] it was 1.7 % ID/g; in the data set with Lung [8] it was 0.24 % ID/g; in the data set with Heart [10] it was 1.31 % ID/g. Further, the Drug uptake with Liver [12] was determined as 0.55 % ID/g; in the data set on Heart [13] it was 0.86 % ID/g; with Femur [14], 0.65 % ID/g; in the data set on Blood [15], 0.15 % ID/g. In addition, the pIC50 in data set [1] was 7.33. Further, in [9], the Kp at 0.5 h came to 9.27.
For `CC(C)(C)n1ncc(OCc2ccc3ncccc3c2)c(Cl)c1=O`, the pIC50 in data set [1] is 6.66.
As to `CC(C)(C)n1ncc(OCc2ccc(-c3ccccc3)cc2)c(Cl)c1=O`, the pIC50 in [1] is 7.51.
Regarding `CCC(CF)Oc1ccc(COc2cnn(C(C)(C)C)c(=O)c2Cl)cc1` (stereo not drawn), the Activity came out at 1.11 in data set [2], 0.89 in [7] and 1.37 in data set [11]. Moreover, the Drug uptake in the data set with Blood [3] came to 0.06 % ID/g; with Femur [4] it was 3 % ID/g; in the data set with Lung [5], 0.22 % ID/g; with Liver [6] it was 0.98 % ID/g; in the data set on Lung [8], 0.79 % ID/g; in the data set on Heart [10], 1.05 % ID/g. Further, the Drug uptake with Liver [12] came out at 0.39 % ID/g; with Heart [13], 1.24 % ID/g; in the data set on Femur [14], 1.23 % ID/g; in the data set with Blood [15] it was 0.18 % ID/g. In [1], the pIC50 is 7.80. In data set [9], the Kp at 0.5 h was determined as 6.05.
As to `CC(C)(C)n1ncc(OCc2ccccc2)c(Cl)c1=O`, the pIC50 in [1] is 6.07.
Same read-out and setting: next, `CC(C)(C)c1ccc(CSc2cnn(C(C)(C)C)c(=O)c2CF)cc1`: 6.60; `CC(C)(C)c1ccc(CCOc2ncnc3ccccc23)cc1` [FENAZAQUIN]: 7.05.
Turning to `CC(C)(C)n1ncc(OCc2ccc(COCCF)cc2)c(Cl)c1=O` [FLURPIRIDAZ], the Activity in data set [2] is 2.74; in [7], 7.51; in data set [11], 16.05. Also, the Drug uptake is 0.19 % ID/g in the data set on Blood [3]; 0.75 % ID/g in the data set with Femur [4]; 0.28 % ID/g in the data set with Lung [5]; 1.25 % ID/g in the data set with Liver [6]; 0.21 % ID/g with Lung [8]; 3.41 % ID/g in the data set on Heart [10]. Also, the Drug uptake with Liver [12] is 0.55 % ID/g; in the data set with Heart [13], 3.47 % ID/g; in the data set with Femur [14], 0.45 % ID/g; with Blood [15], 0.11 % ID/g. In addition, the pIC50 in data set [1] was 7.96. In data set [9], the Kp at 0.5 h was 30.
With `CC(C)(C)c1ccc(CSc2cnn(C(C)(C)C)c(=O)c2Cl)cc1` [PYRIDABEN], in data set [1], the pIC50 is 8.10.
The same measure, in the same setting: the result for `C=C(C)[C@H]1Cc2c(ccc3c2O[C@@H]2COc4cc(OC)c(OC)cc4[C@@H]2C3=O)O1` [ROTENONE] reads 7.80.

(Values after ChEMBL document CHEMBL1150282, “Synthesis and biological evaluation of pyridazinone analogues as potential cardiac positron emission tomography tracers” (J Med Chem, 2008).)
